p97 ATPase inh – human p97 ATPase inhibition; inhibition, % at 8 µM; P55072; recombinant p97 ATPase, Kinase-Glo ATP luminescence, 3 h; 220,000 compounds, 0.42% hits; in the data active means inhibition above about 15%;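 further: 0% = DMSO vehicle and 100% = wells lacking enzyme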
Mdm2 ligase inh – blocks human Mdm2 ubiquitin ligase activity; Q00987; cell-based MDM2 ubiquitination luciferase reporter, 2 h; 0 = plate control, 100 = twice control, blank-subtracted; signal enhancement, % at 5 µM; 210,000 compounds, 0.11% hits;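 active means signal enhancement of 30% or more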;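 further: luminescence tracks abundance of the self-degrading MDM2-luciferase fusion protein; higher signal means inhibition of MDM2 E3 ligase activity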
Target sequence (Q00987 whole entry, looked up, the tested form may be a part): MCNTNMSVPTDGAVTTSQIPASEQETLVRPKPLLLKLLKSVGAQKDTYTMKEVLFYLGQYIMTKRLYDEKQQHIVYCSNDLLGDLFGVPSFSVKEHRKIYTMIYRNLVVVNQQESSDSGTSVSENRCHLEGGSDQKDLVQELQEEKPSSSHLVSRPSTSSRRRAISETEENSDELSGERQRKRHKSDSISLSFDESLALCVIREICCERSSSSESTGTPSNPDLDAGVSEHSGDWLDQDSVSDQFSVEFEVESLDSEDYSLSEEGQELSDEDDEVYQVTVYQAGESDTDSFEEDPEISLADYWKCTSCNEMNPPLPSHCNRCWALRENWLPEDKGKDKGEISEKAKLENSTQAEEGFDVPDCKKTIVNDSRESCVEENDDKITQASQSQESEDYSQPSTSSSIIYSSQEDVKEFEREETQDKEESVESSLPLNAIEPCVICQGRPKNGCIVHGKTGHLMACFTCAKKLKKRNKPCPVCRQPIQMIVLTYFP
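Test system: mammalian cells stably expressing self-ubiquitinating, self-degrading MDM2 E3–luciferase fusion; Amount: 2000 cells in each well; Medium: DMEM; Schedule: 4 h settle plus 2 h compound, 37 °C; Technique: SteadyLite luciferase luminescence after 15 min room-temperature reagent incubation; Benchmarks: plate control and blank wells.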
PKD1 kinase inh – blocks activity of human protein kinase D1; Q15139; PKD1 kinase fluorescence polarization assay; inhibition, % (test concentration not listed); 200,000 compounds, 0.056% hits; AID 797; in the data active means inhibition above about 50%
DTT redox prof – compounds producing H2O2 with reducing agent – biochemical, NIH compound library profiling, artefact control for MLSCN library redox annotation, primary screen | DTT-dependent redox cycling H2O2, phenol red/HRP absorbance; 100% = 100 µM peroxide control, 0% = buffer | AID 878 | 200,000 compounds, 0.03% hits | activation, % at 10 µM;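 active means activation of at least 50% relative to the plate's high and low controls in the primary single-dose screen; inactive means activation below 50%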;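 further: compound incubated with DTT at 0.8 mM final as the reducing agent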
KCC2 mod – modulates chloride dependent transport by human KCC2; AID 1456; B-score of Tl+ flux slope (higher = more flux/activation; lower = inhibition) at 10 µM; Q9H2X9; KCC2 cells, thallium flux FluoZin-2 fluorescence; 190,000 compounds, 2.2% hits;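 active means thallium flux slope and its plate-corrected score both differing from the plate sample mean at a set confidence after two filtering rounds, in either direction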;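 further: slope of fluorescence scaled to starting intensity during 10 to 20 s after thallium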
ROMK primary – modulates human ROMK potassium channel activity | P48048 | Tet-inducible ROMK, thallium flux fluorescence; actives lie on both sides | B-score at 10 µM | 130,000 compounds, 2% hits | AID 1918;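 active means signal ratio slope over the read window, or its plate-corrected B-score, at least 3 SD from the plate mean, either direction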;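 further: B-score of the F/F0 ratio slope over 7 to 12 s after thallium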
KCC2 sec1 – confirmation of human KCC2 transport modulators; normalised thallium flux (F/F0 slope) at 10 µM; 3,700 compounds, 15% hits; AID 1713; HEK293-KCC2, thallium flux, FluoZin2 fluorescence; stronger effect = higher value; shares compounds with KCC2 mod;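 active means thallium flux slope above the same plate's solvent-only control mean plus 3 SD; inconclusive means the two replicate wells disagree; inactive means no significant difference from solvent-only control wells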
KCC2 bumet counter – thallium flux persisting under bumetanide in KCC2 cells, counter-screen secondary assay; shares compounds with KCC2 mod; HEK293-KCC2 + bumetanide/ouabain, thallium flux FluoZin2; stronger effect = higher value; normalized thallium flux at 10 µM; 3,700 compounds, 49% hits;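 active means thallium entry rate above the same plate's blocked-transporter control wells by more than 3 SD; inconclusive means the two repeat wells disagree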;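 further: raw slope of fluorescence over initial fluorescence between 10 and 20 s after thallium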
KCC2 secondary2 – confirmation of human KCC2 transport modulators; shares compounds with KCC2 mod; HEK293-KCC2, thallium flux FluoZin2 fluorescence; actives lie on both sides; F/F0 rise rate, 10–20 s post-thallium; normalized thallium flux at 10 µM; 3,700 compounds, 23% hits;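 active means thallium flux slope more than 3 SD above or below the plate's solvent-only control mean, mostly below; inconclusive means the two repeat wells disagreed; inactive means no significant shift from solvent-only controls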;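 further: raw slope with 0.1% DMSO as baseline and bumetanide as block control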
HEK293 Tl flux – parental HEK flux effect, counter-screen | 3,700 compounds, 46% hits | HEK293 parental cells, thallium flux FluoZin2, ouabain; baseline-ratio fluorescence slope, 10–20 s after thallium | shares compounds with KCC2 mod | thallium flux rate (normalised fluorescence) at 10 µM;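 active means thallium flux rate significantly above the same plate's solvent-only control wells, beyond their mean plus 3 SD; inconclusive means the two replicate wells gave conflicting results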
KCC2 retest ouab – confirmation of human KCC2 modulators with ouabain | shares compounds with KCC2 mod | HEK293-KCC2, thallium flux FluoZin2 fluorescence; bidirectional: low = inhibitor, high = activator | raw Tl+ flux slope (below DMSO = inhibition, above = activation) at 10 µM | 3,700 compounds, 48% hits;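 active means thallium flux slope beyond 3 SD from same-plate DMSO control mean in most replicates, usually higher, sometimes lower; inconclusive means repeat tests gave conflicting results; inactive means no significant difference from controls in most replicates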;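 further: slope of initial-normalized fluorescence between seconds 10 and 20 after thallium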
HEK293 Tl flux2 – acts in parental HEK cells, second KCC2 counter-screen; HEK293 parental, thallium flux FluoZin-2 fluorescence slope; thallium flux slope at 10 µM; shares compounds with KCC2 mod; 3,700 compounds, 33% hits;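 active means thallium flux slope above the same plate's solvent-control mean plus 3 SD in both duplicate wells; inconclusive means duplicate wells that disagreed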;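 further: run without ouabain in cells lacking the KCC2 cotransporter; slope of fluorescence scaled to its starting value between 10 and 20 s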
* hit, by the source's call; u = inconclusive; x = not tested or not shown. Rows were chosen to be rich in hits. Some 3.4% of all compounds tested hit in one or more screens of this group.

SMILES | p97 ATPase inh | Mdm2 ligase inh | PKD1 kinase inh | DTT redox prof | KCC2 mod | ROMK primary | KCC2 sec1 | KCC2 bumet counter | KCC2 secondary2 | HEK293 Tl flux | KCC2 retest ouab | HEK293 Tl flux2
Cc1oc(-c2ccccc2)nc1C(=O)Nc1nccs1 | 6 | -17 | -7 | 2 | 7.7* | x | 0.01 | 0.016* | 0.032 | 0.0097* | 0.022 | 0.012*
O=C(Nc1ccccc1NC(=O)c1csnn1)c1csnn1 | 3 | -4 | 2 | -1 | -1.1 | -0.057 | x | x | x | x | x | x
O=C(Nc1cccc(Cl)c1N1CCOCC1)c1ccc([N+](=O)[O-])o1 | 4 | x | x | x | -0.56 | x | x | x | x | x | x | x
C/C(O)=C(/C#N)c1nc2ccccc2[nH]1 | 9 | -18 | -8 | 3 | -0.83 | x | x | x | x | x | x | x
O=C(NC(=S)N1CCN(C(c2ccccc2)c2ccccc2)CC1)c1ccc(S(=O)(=O)N2CCOCC2)cc1 | -1 | -14 | 20 | -1 | 8.7* | 0.23 | 0.006 | 0.024* | 0.032 | 0.013* | u | u
Nc1ccccc1-c1nnc(-c2ccc(-c3ccccc3)cc2)o1 | -2 | -10 | 10 | 0 | -0.91 | -0.46 | x | x | x | x | x | x
Cc1ccc2cc(C(c3nnnn3Cc3ccccc3)N3CCc4ccccc43)c(=O)[nH]c2c1C (centres undefined) | 3 | -7 | 1 | 1 | x | 0.14 | x | x | x | x | x | x
Cc1ccc(-n2ncc3c(SCC(=O)NNC(=O)c4ccco4)ncnc32)cc1 | -1 | -7 | 1 | -1 | 37* | x | u | 0.041* | u | 0.035* | 0.035* | 0.032*
CCOc1ccc(NS(=O)(=O)c2ccc(NS(=O)(=O)c3ccccc3)cc2)cc1 | -1 | -26 | -6 | 1 | x | -2 | 0.0079 | 0.0063 | 0.03 | 0.0074 | u | 0.011
Nc1ccc(C(=O)Nc2nc3ccccc3s2)cc1 | -4 | -56 | -6 | 0 | -3.6* | x | 0.0082 | 0.0065 | 0.033 | 0.0076 | 0.019 | 0.011
CCCSc1ccc(-c2nn(-c3ccccc3)cc2/C=C(/C#N)C(=O)N2CCOCC2)cc1 | 2 | 10 | -3 | 2 | 0.45 | 0.056 | x | x | x | x | x | x
O=C(CSc1nc(-c2ccccc2)nc2ccc(F)cc12)Nc1cccc(C(=O)O)c1 | 4 | x | x | x | 59* | x | 0.0067 | 0.038* | u | 0.048* | 0.044* | 0.029*
O=C(O)/C(=C\c1ccc(Br)cc1)c1ccc(S(=O)(=O)N2CCCCC2)s1 | -10 | -16 | 11 | 0 | -6.9* | x | 0.0076 | 0.0068 | 0.033 | 0.0041 | 0.012* | 0.011
N#Cc1c2n(c3c(=S)nc[nH]c13)CCCCC2 | 4 | -3 | 2 | 0 | 5.2* | x | 0.0065 | 0.014* | 0.032 | 0.014* | u | 0.014*
CNc1nc(CC(C)=O)ns1 | 2 | -8 | 3 | 2 | -0.69 | 0.097 | x | x | x | x | x | x
CN(C)c1ccc(C(=O)c2ccc(O)cc2O)cc1 | -5 | -12 | 5 | 0 | -3.6* | 2.4 | 0.0076 | 0.0059 | 0.034 | 0.0075 | u | 0.011
CCOc1ccccc1/C=C(/NC(=O)c1ccccc1)C(=O)NCC(=O)O | -4 | -16 | -5 | 0 | 0.27 | x | x | x | x | x | x | x
O=C(OC(C(=O)NCc1ccco1)c1ccc(Cl)cc1)c1cccs1 (centres undefined) | 0 | x | x | x | -0.074 | x | x | x | x | x | x | x
O=C(NNc1nc2c(F)cc(F)cc2s1)C1COc2ccccc2O1 (centres undefined) | -5 | -4 | -5 | 0 | 6* | -1.3 | u | 0.036* | 0.037 | u | 0.033* | u
COc1cc(CNc2ccccc2SC)ccc1O | 1 | -2 | 6 | 0 | x | 1.1 | x | x | x | x | x | x
COc1ccccc1C1CC(c2ccc(Cl)cc2)Nc2nc(N)nn21 (centres undefined) | 8 | -10 | -4 | 0 | 0.037 | x | x | x | x | x | x | x
CC(C)(C)NC(=O)NC(=O)COC(=O)c1ccco1 | 3 | 5 | 5 | -1 | 0.71 | x | x | x | x | x | x | x
Cc1cccc(/C=N/n2c(-c3ccco3)n[nH]c2=S)c1 | 4 | 5 | x | x | 17* | 0.21 | 0.012* | 0.068* | 0.031 | 0.016* | 0.04* | 0.011*
COc1ccc(Nc2nc(C)cc(C)c2C(N)=O)c(OC)c1 | 4 | -15 | 1 | 0 | -0.16 | x | x | x | x | x | x | x
COc1cccc(S(=O)(=O)Nc2ccc(C(=O)N3CCN(C(=O)c4ccco4)CC3)cc2)c1 | 2 | 3 | 6 | -1 | 0.27 | -0.76 | x | x | x | x | x | x
SMILES | p97 ATPase inh | Mdm2 ligase inh | PKD1 kinase inh | DTT redox prof | KCC2 mod | ROMK primary | KCC2 sec1 | KCC2 bumet counter | KCC2 secondary2 | HEK293 Tl flux | KCC2 retest ouab | HEK293 Tl flux2
CCOc1ccc(OCCOCCOc2ccccc2Cl)cc1 | -1 | x | -1 | 0 | 0.16 | -0.3 | x | x | x | x | x | x
CCCn1c(SCC(=O)Nc2ccccc2C(=O)OC)nc2c1c(=O)n(C)c(=O)n2C | 1 | -13 | 3 | 2 | -0.69 | x | x | x | x | x | x | x
c1ccc(C2=Nc3cccnc3C(c3ccccc3)=NN2)cc1 | 1 | -1 | 0 | 0 | 1.1 | 0.55 | x | x | x | x | x | x
CCOC(=O)C1CCN(C(=O)C(C)c2ccc([N+](=O)[O-])cc2)CC1 (centres undefined) | 0 | -11 | -2 | -1 | 0.57 | -0.57 | x | x | x | x | x | x
CCOC(=O)C1(C)Oc2cccnc2NC1=O (centres undefined) | 2 | -19 | -5 | 1 | 0.15 | -0.27 | x | x | x | x | x | x
O=C(NC(=S)Nc1ccc2c(c1)OCCO2)c1cccc2ccccc12 | 5 | -3 | -3 | 1 | 11* | 2 | u | 0.086* | 0.035 | 0.035* | 0.057* | 0.016*
CCOc1cc(Br)ccc1S(=O)(=O)NCc1ccccc1 | -5 | -18 | 7 | -8 | x | 0.36 | 0.007 | 0.0051 | 0.024* | 0.0074 | 0.016* | 0.01

Screens: PubChem BioAssay, several laboratories
